Measurements reported in ChEMBL document CHEMBL4610063, “Mangiferin: A promising natural xanthone from Mangifera indica for the control of acyclovir - resistant herpes simplex virus 1 infection” (Bioorg Med Chem, 2020).
Calls of active or inactive are those of the source. The calls are words filed in the database; no cut-off is given here.

Columns and labels:
Human alphaherpesvirus 1 [1] = experiment: Antiviral activity against ACV-sensitive Herpes simplex virus 1 KOS infected in male Balb/c mouse assessed as reduction in vesicles at 0.7% w/w applied topically 5 times a day at 3 hrs interval for 10 days measured on day 2 post infection; format: functional, organism-based; details: strain KOS
Outline: (§1)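 Balb/c mice (5 weeks, 22–27 g; six per group, sexes tested separately) had the right mid-flank depilated under i.p. anaesthesia and needle-scarified 24 h later. They were inoculated with 70 μL HSV-1 KOS (10^5 PFU/mL). From 4 h post-infection, O/W emulsion with 0.7% w/w mangiferin or ACV cream (50 mg/g) was applied topically 5 times daily for 10 days. Lesions were scored daily.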

Human alphaherpesvirus 1 [2] = experiment: Antiviral activity against ACV-resistant Herpes simplex virus 1 AR-29 infected in female Balb/c mouse assessed as reduction in skin lesion at 0.7% w/w applied topically 5 times a day at 3 hrs interval for 10 days; format: functional, organism-based
Outline: (§2)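 Balb/c mice, 5 weeks old, six per group. Right mid-flank depilated under i.p. anaesthesia, needle-scarified 24 h later and inoculated with 70 μL HSV-1 AR-29 (10^5 PFU/mL). Topical 0.7% w/w O/W emulsion or ACV cream (50 mg/g) starts 4 h post-infection, 5 times daily for 10 days. Lesions are scored daily.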

Human alphaherpesvirus 1 [3] = experiment: Antiviral activity against ACV-resistant Herpes simplex virus 1 AR-29 infected in male Balb/c mouse assessed as reduction in zosteriform lesion at 0.7% w/w applied topically 5 times a day at 3 hrs interval for 10 days measured on day 5 post infection; format: functional, organism-based; outline: as §2
[4] = Selectivity index, ratio of CC50 for African green monkey Vero cells to IC50 for Herpes simplex virus 1 KOS infected in African green monkey Vero cells; format: toxicity; details: read-out: Ratio CC50/IC50
Outline: (§3)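 SI = CC50 (Vero, MTT, 72 h) / IC50 from plaque reduction with mangiferin added at infection (0 h) against HSV-1 AR-29 or KOS; IC50 by linear regression of viral inhibition curves.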

Human alphaherpesvirus 1 [5] = experiment: Antiviral activity against ACV-resistant Herpes simplex virus 1 AR-29 infected in male Balb/c mouse assessed as change in epidermis thickness at 0.7% w/w applied topically 5 times a day at 3 hrs interval for 10 days measured on day 10 post infection by H and E staining based histological analysis; format: functional, organism-based
[6] = Toxicity in Balb/c mouse infected with ACV-sensitive Herpes simplex virus 1 KOS assessed as death at 0.7% w/w applied topically 5 times a day at 3 hrs interval for 10 days measured on day 10 post infection; details: in vivo, topical_or_ocular
[7] = Cytotoxicity against African green monkey Vero cells assessed as reduction in cell viability incubated for 72 hrs by MTT assay; format: cell-based; details: chlorocebus sabaeus
Outline: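 Vero cells exposed to mangiferin 31.25–500 μg/mL for 72 h at 37 °C, 5% CO2. Viability read by MTT as At/Ac × 100 versus untreated cells; CC50 from linear regression.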

Human alphaherpesvirus 1 [8] = experiment: Antiviral activity against ACV-sensitive Herpes simplex virus 1 KOS infected in female Balb/c mouse assessed as reduction in ulcerated lesion at 0.7% w/w applied topically 5 times a day at 3 hrs interval for 10 days measured on day 2 to day 7 post infection; format: functional, organism-based; details: strain KOS; outline: as §1
Human alphaherpesvirus 1 [9] = experiment: Antiviral activity against ACV-sensitive Herpes simplex virus 1 KOS infected in African green monkey Vero cells assessed as inhibition of viral infection at 12.5 ug/ml measured after 72 hrs by crystal violet staining based plaque reduction assay relative to control; format: functional; details: Human alphaherpesvirus 1, strain KOS
Outline: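 Plaque reduction in Vero cells. Mangiferin at 3.12, 6.25, 12.5 or 25 μg/mL is added at infection (0 h) with HSV-1 (10^5 PFU/mL). Agarose overlay with 25 mM MgCl2, 72 h at 37 °C/5% CO2, 20% formaldehyde fix, 0.5% crystal violet stain. %VI is taken against virus control. IC50 comes from linear regression of inhibition curves. Triplicate independent experiments.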

Human alphaherpesvirus 1 [10] = experiment: Antiviral activity against ACV-sensitive Herpes simplex virus 1 KOS infected in African green monkey Vero cells assessed as inhibition of viral adsorption at 3.12 ug/mL preincubated for 30 mins and measured after 1 hr by plaque reduction assay relative to control; format: functional; details: Human alphaherpesvirus 1, strain KOS
Outline: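 Vero cells pre-chilled 30 min at 4 °C, then given mangiferin (3.12–25 μg/mL) together with HSV-1 KOS (10^5 PFU/mL); 1 h adsorption at 4 °C, then plaque reduction: agarose/DMEM overlay with 25 mM MgCl2, 72 h at 37 °C, formaldehyde fixation, crystal violet stain. %VI = 1 − PFU treated/PFU virus control; triplicate independent experiments.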

Human alphaherpesvirus 1 [11] = experiment: Virucidal activity against ACV-resistant Herpes simplex virus 1 AR-29 infected in African green monkey Vero cells assessed as inhibition of viral inhibition at 3.12 to 25 ug/mL measured after 1 hr by plaque reduction assay; format: functional, organism-based
Outline: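 HSV-1 AR-29 suspension is incubated with mangiferin (3.12–25 μg/mL) for 1 h at 37 °C, then titrated by plaque reduction on Vero cells. Agarose/MgCl2 overlay, 72 h, crystal violet stain. %VI is taken against virus control. Triplicate independent experiments.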

Human alphaherpesvirus 1 [12] = experiment: Virucidal activity against ACV-sensitive Herpes simplex virus 1 KOS infected in African green monkey Vero cells assessed as inhibition of viral inhibition at 25 ug/mL measured after 1 hr by plaque reduction assay relative to control; format: functional; details: Human alphaherpesvirus 1, strain KOS
Outline: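 HSV-1 KOS suspension incubated with mangiferin (3.12–25 μg/mL) 1 h at 37 °C, then put on Vero cells for plaque reduction: agarose overlay with MgCl2, 72 h, crystal violet staining. %VI against virus control; triplicate independent experiments.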

Human alphaherpesvirus 1 [13] = experiment: Antiviral activity against ACV-resistant Herpes simplex virus 1 AR-29 infected in female Balb/c mouse assessed as change in dermis thickness at 0.7% w/w applied topically 5 times a day at 3 hrs interval for 10 days measured on day 10 post infection by H and E staining based histological analysis; format: functional, organism-based
[14] = Toxicity in Balb/c mouse infected with ACV-sensitive Herpes simplex virus 1 KOS assessed as effect on body weight at 0.7% w/w applied topically 5 times a day at 3 hrs interval for 10 days measured on day 10 post infection; details: in vivo, topical_or_ocular
[15] = Selectivity index, ratio of CC50 for African green monkey Vero cells to IC50 for Herpes simplex virus 1 AR-29 infected in African green monkey Vero cells; format: toxicity; details: read-out: Ratio CC50/IC50; outline: as §3
Human alphaherpesvirus 1 [16] = experiment: Antiviral activity against ACV-sensitive Herpes simplex virus 1 KOS infected in African green monkey Vero cells assessed as inhibition of viral infection at 3.12 ug/ml measured after 72 hrs by crystal violet staining based plaque reduction assay relative to control; format: functional; details: Human alphaherpesvirus 1, strain KOS
Outline: (§4)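 Vero monolayers infected with HSV-1 KOS (10^5 PFU/mL) with mangiferin (3.12, 6.25, 12.5, 25 μg/mL) added at infection (0 h). Overlay of nutrient agarose with 25 mM MgCl2; plaques counted after 72 h at 37 °C, 5% CO2, fixed in 20% formaldehyde/PBS and stained with 0.5% crystal violet. %VI versus virus control; triplicate experiments.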

Human alphaherpesvirus 1 [17] = experiment: Antiviral activity against ACV-sensitive Herpes simplex virus 1 KOS infected in African green monkey Vero cells assessed as inhibition of viral infection at 6.25 ug/ml measured after 72 hrs by crystal violet staining based plaque reduction assay relative to control; format: functional; details: Human alphaherpesvirus 1, strain KOS; outline: as §4
[18] = Toxicity in Balb/c mouse infected with ACV-resistant Herpes simplex virus 1 AR-29 assessed as death at 0.7% w/w applied topically 5 times a day at 3 hrs interval for 10 days measured on day 10 post infection; details: in vivo, topical_or_ocular

O=c1c2cc(O)c(O)cc2oc2cc(O)c([C@@H]3O[C@H](CO)[C@@H](O)[C@H](O)[C@H]3O)c(O)c12 [MANGIFERIN]
Activity (Human alphaherpesvirus 1 [1]): inactive | Activity (Human alphaherpesvirus 1 [2]): Active | Activity (Human alphaherpesvirus 1 [3]): Active | selectivity ratio [4]: > 143 | Activity (Human alphaherpesvirus 1 [5]): inactive | Activity [6]: Non-Toxic | CC50 at 72 h [7]: > 500 µg/mL | Activity (Human alphaherpesvirus 1 [8]): inactive | inhibition at 12.5 µg/mL (Human alphaherpesvirus 1 [9]): 100% | inhibition at 3.12 µg/mL (Human alphaherpesvirus 1 [10]): 29.2% | inhibition (Human alphaherpesvirus 1 [11]): Active | inhibition at 25 µg/mL (Human alphaherpesvirus 1 [12]): 74.8% | Activity (Human alphaherpesvirus 1 [13]): inactive | Activity [14]: Non-Toxic | selectivity ratio [15]: > 172 | inhibition at 3.12 µg/mL (Human alphaherpesvirus 1 [16]): 37.5% | inhibition at 6.25 µg/mL (Human alphaherpesvirus 1 [17]): 93.9% | Activity [18]: Non-Toxic
